APP 5'UTR act: activators of APP 5'UTR luciferase reporter, primary screen, SH-SY5Y cells; SH-SY5Y APP 5'UTR luciferase reporter, luminescence; zero percent = DMSO vehicle wells; activation, % at 2 µM; AID 1276, 2008; hit rate 1% among 190,000;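 active = activation above a set limit, based on mean plus 3 SD of controls, cut at about 140% in these data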
NF-kB neuron act: activators of NF-kB expression in neurons, primary screen, cell-based, HTS | human neuronal cells, NF-kB reporter expression; active compounds read high | fold change at 12.5 µM | hit rate 1.6% among 190,000; in the data active = fold change above about 3.3
STAT1 activator: STAT1 signaling activators, primary screen, cell-based, HTS, luciferase reporter; activation (% of control), % at 5.5 µM; AID 932, 2007; hit rate 2.6% among 200,000; NIH 3T3 STAT1-luciferase reporter, IFN-gamma, luminescence; 100% = IFN-gamma alone, no compound;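 active = activation above the screen-wide mean activation plus 3 SD, cut at about 130% in these data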
STAT3 act: IL-6 driven STAT3 reporter potentiators, primary screen, U3A cells, luciferase, luminescence, MLSCN library; activation (% of control), % at 5.6 µM; IL-6 STAT3-luciferase reporter; 100% = signal with IL-6 EC80 alone; AID 871, 2007; hit rate 0.91% among 190,000;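 active = activation above the screen-wide mean of compound activation plus 3 SD, cut at about 130% in these data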
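Material: STAT3-luciferase reporter U3A cells; Probe or stimulus: IL-6 (33 ng/mL); Incubation: compound pre-incubation 1 h before IL-6, then 6 h stimulation at 37 °C; Technique: luminescence from STAT3-driven luciferase reporter; Evaluation: % activation versus median of IL-6-stimulated wells; Controls: IL-6-only high control.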
STAT3 inh: IL-6 driven STAT3 reporter inhibitors, primary screen, U3A cells, luciferase, luminescence, MLSCN library; IL-6 STAT3-luciferase reporter; host cell line lacks STAT1; inhibition, % at 5.5 µM; hit rate 0.89% among 190,000;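 active = inhibition above the mean inhibition across all screened compounds plus 3 SD, cut at about 44% in these data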
STAT1 inh: STAT1 signaling inhibitors, primary screen, cell-based, HTS, luciferase reporter; NIH 3T3 STAT1-luciferase reporter, IFN-gamma, luminescence; inhibition, % at 5.5 µM; hit rate 0.35% among 200,000;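 active = inhibition above a set limit, the mean inhibition across all tested compounds plus 3 SD, cut at about 34% in these data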
Hits are given with their value; . = inactive; / = not tested or not shown. A selection: hits, their analogues and other compounds. The true share with any hit is near 5.1%.

SMILES	APP 5'UTR act	NF-kB neuron act	STAT1 activator	STAT3 act	STAT3 inh	STAT1 inh
CC1CC1c1ccc(/C=C(\C#N)C(=O)Nc2cccc(Cl)c2Cl)o1 (stereo not given)	.	.	.	.	.	.
CN(CC(=O)Nc1ccncc1)S(=O)(=O)c1ccc(Br)cc1	.	.	.	.	.	.
O=C1CCC(=O)N1c1ccc(-c2nc3ccccc3s2)cc1	.	.	.	.	86	68
COc1ccc(/C=N/NC(=O)Nc2nonc2N)cc1	.	.	130	.	.	.
Cc1ccnc(SCC(=O)c2ccc(Br)cc2)c1C#N	.	.	146.1	.	.	.
c1c2c(cc3sc(N4CCOCC4)nc13)OCO2	.	.	.	.	.	.
Cc1nn(Cc2ccccc2)c(Cl)c1/C=C/C(=O)OCC(=O)N1CCCC1=O	.	7	.	.	.	.
O=C(NC(=S)N1CCCCCC1)c1ccc(Cl)cc1Cl	.	.	.	.	.	.
Cc1cc(O)ccc1Nc1nc(-c2cccs2)cs1	148	7.2	.	.	.	.
O=C(COc1ccccc1)NCC(=O)Nc1cccc(S(=O)(=O)NC2=NCCC2)c1	.	.	.	.	.	.
O=C(NCCc1ccc(F)cc1)c1cc(=O)c2ccccc2o1	.	.	.	.	.	.
O=C(COc1ncnc2ccccc12)Nc1ccccc1[N+](=O)[O-]	.	.	.	.	.	.
CC(C)c1ccc(-c2nnc(N)s2)cc1	.	3.8	133	.	.	.
O=C(COC(=O)c1cccc(NS(=O)(=O)c2ccc(F)c(F)c2)c1)NC(=O)NC1CCCCC1	.	.	.	.	.	.
COc1ccc2c(c1)oc(=O)c1ccccc12	.	.	.	.	.	.
NC(=O)c1ccccc1NC(=O)/C=C/c1cccc(Cl)c1	.	.	131	.	.	.
Cc1ccc(CC(=O)Nc2cccnc2)cc1	.	.	.	.	.	.
C=CCn1c(SCc2c(C)noc2C)nc2cc(C(=O)O)ccc2c1=O	.	.	.	.	.	.
Cc1cc(C(=O)COC(=O)c2ccc(O)cc2)c(C)n1-c1ccccc1F	185	.	.	.	.	.
COC(=O)CC1C(=O)NCCN1Cc1cn(-c2ccc(C)cc2)nc1-c1cccc(C)c1 (stereo not given)	.	.	.	.	.	.
Brc1ccc(C2=NC(Cc3ccccc3)CO2)cc1 (stereo not given)	.	3.3	.	.	.	.
O=C(NCc1ccc(-c2nc3ccccc3s2)cc1)c1cc2ccccc2o1	.	.	.	.	.	.
CCC(C)(C)C1CCC(=NNC(=S)Nc2ccccc2)CC1 (stereo not given)	151.6	.	.	.	.	.
COc1ccc(-n2c(-c3ccccc3)nnc2-c2ccc(Cl)cc2)cc1	.	.	.	.	.	.
COc1nc(C)ccc1-c1noc(-c2ccco2)n1	182	4.6	140	.	.	.
SMILES	APP 5'UTR act	NF-kB neuron act	STAT1 activator	STAT3 act	STAT3 inh	STAT1 inh
CN(C)c1ccc(/C=C/c2ccc3c4ccccc4ccc3[n+]2-c2ccccc2)cc1	.	.	.	.	80.8	46.2
N/C(=N\OC(=O)Cc1ccccc1)c1ccccc1Cl	.	.	147	.	.	.
Clc1ccc(-n2nnnc2-c2ccccc2)cc1Cl	.	.	.	.	.	.
O=c1cc(CN2CCc3ccccc32)nc2sccn12	.	.	.	134	.	.
CCCS/C(N)=N/N=C/c1cc(C)ccc1O	150	11	.	.	.	.
COC(=O)c1ccc(OC(=O)c2ccc(OC)cc2)c(OC)c1	.	.	.	.	.	.
COc1cccc(C(=O)Oc2c(Br)cc(Br)cc2/C=N/NC(=O)c2cc(C)[nH]n2)c1	.	.	.	.	.	.
S=c1nc(-c2ccc(Br)cc2)oc2c1CCCC2	.	.	.	.	.	.
O=C1Nc2ccccc2S/C1=C/Nc1cccc(Cl)c1	.	.	129.7	.	.	.
Cc1ccc(-c2nnc(-c3cccs3)o2)cc1	140.5	5.48	.	.	.	.
CC(C)(C)c1ccc(-c2nc(C#N)c(NCc3ccncc3)o2)cc1	/	.	131	.	.	.
Oc1ccccc1OCc1nc2ccccc2s1	154	3.4	.	.	.	.
CCN1CCN(c2nc(S(=O)(=O)c3ccc(C)cc3)c(Cl)s2)CC1	.	.	.	.	.	.
CC(=O)c1cccc(Nc2nc(-c3cccc([N+](=O)[O-])c3)cs2)c1	.	.	131	.	.	.
COc1ccc(-c2nc3cc([N+](=O)[O-])ccc3o2)cc1	170.5	5.19	150.2	.	.	.
Oc1ccc(Cl)cc1C1=NNC(c2cc(Br)cc3c2OCOC3)C1 (stereo not given)	.	.	.	.	.	.
Cc1cc(C(=O)COC(=O)c2cccnc2Cl)c(C)n1CC1CCCO1 (stereo not given)	.	.	.	.	88	80
CC[C@@H](C)[C@@H](C(=O)N1CCN(C(=O)OC(C)(C)C)CC1)n1cc(CCCCNC(=O)OC(C)(C)C)nn1	.	.	.	/	/	.
CCCc1ncc(C(O)c2ccccc2OC)n1C (stereo not given)	.	.	.	.	.	.
Cc1cccc(NC(=O)c2cnc3scc(C)n3c2=O)c1	.	.	128.6	.	.	.
O=C(CSc1ccc(Cl)cc1)Nc1cccc(-c2nnc(-c3ccco3)o2)c1	.	.	.	.	.	.
CN1OC(COC(=O)c2ccccc2)CC1c1ccccc1 (stereo not given)	.	.	129.9	.	.	.
O=C(Oc1ccc(Cl)c2ccccc12)N1CCCCC1	.	.	.	.	.	.
CC1=C(C(=O)N2CCOCC2)C(c2ccc(C)cc2)NC(=S)N1 (stereo not given)	.	.	.	.	.	.
Cc1cc(OCC(=O)NCC(C)C)cc(C)c1Br	.	.	.	.	.	.
SMILES	APP 5'UTR act	NF-kB neuron act	STAT1 activator	STAT3 act	STAT3 inh	STAT1 inh
COc1ccc(-c2csc(Nc3cccnc3)n2)cc1	.	.	134	.	.	.
CNc1ccccc(-c2ccc3cc4c(cc3n2)OCO4)c1=O	.	.	.	.	.	.
COc1ccc2c(c1OC)C(=O)N(c1ccc(C)cc1)C2=O	.	.	129	.	.	.
c1cc2c(cc1C1=NNC(=NC3CC3)SC1)OCCO2	.	.	.	.	108.3	93.6
COC(=O)c1ccc(NC(=O)Cn2nnc3ccccc32)cc1	.	.	133.6	.	.	.
COc1cccc(-c2nc(-c3ccccn3)no2)c1OC	.	.	136	.	.	.
Cc1cccc(OCc2nc(-c3nonc3N)no2)c1C	.	.	139.3	.	.	.
O=C(Cc1sc(Nc2ccccc2)nc1-c1ccccc1)NCc1ccccc1	.	.	.	.	.	.
